Assay results gathered from unrelated publications.
RPS6KA1: Ribosomal protein S6 kinase alpha-1 (RPS6KA1, Homo sapiens, UniProt Q15418)
RPS6KA1 N-terminal kinase domain: Ribosomal protein S6 kinase alpha-1, N-terminal kinase domain (RPS6KA1, Homo sapiens, UniProt Q15418)
RPS6KA1 C-terminal kinase domain: Ribosomal protein S6 kinase alpha-1, C-terminal kinase domain (RPS6KA1, Homo sapiens, UniProt Q15418)

With `Nc1nc(Nc2ccc(S(N)(=O)=O)cc2)nn1C(=O)c1c(F)cccc1F` the remaining signal was 42.1% (RPS6KA1; cell-free assay; 0.5 µM).
`CCC(=O)N[C@@H]1CC[C@H](C(=O)N(C)c2ccc(-c3nc4ccccc4o3)cc2)C1` gave a remaining binding of 100% (RPS6KA1 N-terminal kinase domain; cell-free assay, competition with immobilised ligand; 1 µM).
With `COc1cc2ncnc(Nc3ccc(Oc4ccccc4)c(C)c3C)c2cc1OC` the inhibition was -2% (RPS6KA1; enzyme activity, inhibitor; 1 µM).
With `CCCOc1ccc(OC)c(F)c1C(=O)c1ccc(C(=O)N[C@@H]2CNC[C@H]2NC(=O)c2ccc3[nH]ncc3c2)cc1` the remaining activity was 29% (RPS6KA1; enzyme activity, inhibitor; 10 µM).
With `CNC(=O)c1ccc(Nc2ncc(C(F)(F)F)c(NCc3nccnc3N(C)S(C)(=O)=O)n2)cc1` the remaining binding was 71% (RPS6KA1 C-terminal kinase domain; cell-free assay, competition with immobilised ligand; 0.1 µM).
For `Cc1cnc(NC2CCOCC2)nc1-n1cnc(C(=O)NC(CN)c2cc(F)cc(Cl)c2)c1` (centres unmarked), the remaining activity was 44% (RPS6KA1; enzyme activity, inhibitor, radiometric; 1 µM).
With `CCN(CC)CCNC(=O)c1c(C)[nH]c(/C=C2\C(=O)Nc3ccc(F)cc32)c1C` the remaining signal was 28% (RPS6KA1; cell-free assay; 0.5 µM).
`Cc1cc(C)c(-n2ccn3nc(-c4cccnc4)cc23)cc1NC(=O)c1cc(C#N)cc(S(F)(F)(F)(F)F)c1` has a remaining binding of 97% (RPS6KA1 N-terminal kinase domain; cell-free assay, competition with immobilised ligand; 0.1 µM).
`CC(C)c1ccc(NC(=O)c2cccs2)c(-c2nc3ccccc3[nH]c2=O)c1` gave an activity vs control of 96% (RPS6KA1; enzyme activity, inhibitor; 1 µM).
For `Cc1nccc(COC(=O)N2C[C@@H]3[C@@H](CNC(=O)c4ccc5[nH]nnc5c4)[C@@H]3C2)n1`, the remaining binding was 96% (RPS6KA1 C-terminal kinase domain; cell-free assay, competition with immobilised ligand; 1 µM).
`C[C@@H]1CCN(c2nccc(-c3cnn4ncccc34)n2)C1` has a remaining binding of 100% (RPS6KA1 N-terminal kinase domain; binding, competition with immobilised ligand; 1 µM).
For `Cn1cncc1C1=CN(c2ncnc3[nH]cnc23)CCS1`, the inhibition was 13% (RPS6KA1; enzyme activity, inhibitor, radiometric; 50 nM).
With `CNC(=O)c1cc(Oc2ccc(NC(=O)Nc3ccc(Cl)c(C(F)(F)F)c3)cc2)ccn1` the inhibition was 5% (RPS6KA1; enzyme activity, inhibitor; 0.3 µM).
The inhibition of `CN1CC(Oc2cnc(C#N)cc2-c2ccn3nc(NC(=O)C4CC4)cc3c2)C1` is reported as 31% (RPS6KA1; enzyme activity, inhibitor; 1 µM).
For `Cc1cc(NC(=O)c2cccc3cc(-c4cccc5[nH]nc(N)c45)ccc23)ccc1F`, the activity vs control was 115% (RPS6KA1; enzyme activity, inhibitor; 0.1 µM).
The activity vs control of `Cc1ccc(C(=O)NCc2ccsc2)cc1C#Cc1cn(C(C)C)c2ncnc(N)c12` is reported as 101% (RPS6KA1; enzyme activity, inhibitor; 1 µM).
For `Nc1nc(Nc2ccccc2)sc1C(=O)c1c(F)cccc1F`, the remaining activity was 29% (RPS6KA1; enzyme activity, inhibitor; 10 µM).
With `N[C@H]1CCN(c2nccc(-c3cnn4ncccc34)n2)C1` the remaining binding was 99% (RPS6KA1 C-terminal kinase domain; binding, competition with immobilised ligand; 1 µM).
`CCCCNc1ncc2c(-c3ccc(F)cc3)nn(C[C@H]3CC[C@H](N)CC3)c2n1` gave an inhibition of 63.4% (RPS6KA1 C-terminal kinase domain; target engagement in cells, inhibitor, chemoproteomics; 20 mM).
`Nc1cnc(N2CCc3cc(S(=O)(=O)Nc4c(F)cc(Cl)cc4F)cc(N4CCCC4=O)c32)nc1` has a remaining binding of 93% (RPS6KA1 N-terminal kinase domain; cell-free assay, competition with immobilised ligand; 1 µM).
For `CC/C(=N\NC(=O)C(C)Nc1ccccc1)c1ccc(O)c(C)c1O` (centres unmarked), the inhibition was 36.6% (RPS6KA1; enzyme activity, inhibitor; 0.1 µM).
`O=C1Nc2ccc(Cl)cc2C1=Cc1cc(Cl)c(O)c(Cl)c1` gave a remaining signal of 48.4% (RPS6KA1; cell-free assay; 0.5 µM).
For `CCOc1cc(-c2nncn2C)ccc1Nc1ncc2cc(C)nc(NCC(C)(C)C)c2n1`, the inhibition was less than 15% (RPS6KA1; enzyme activity, inhibitor, FRET; 1 µM).
The remaining activity of `CC(C)(C)c1nc(-c2cccc(NS(=O)(=O)c3c(F)cccc3F)c2F)c(-c2ccnc(N)n2)s1` is reported as 90% (RPS6KA1; enzyme activity, inhibitor, radiometric; 1 µM).
`CO[C@H]1CC[C@H](CNc2ccc(S(=O)(=O)NC(=O)c3ccc(N4CCN(CC5=C(c6ccc(Cl)cc6)CC(C)(C)CC5)CC4)cc3Oc3cnc4[nH]ccc4c3)cc2[N+](=O)[O-])CC1` has a remaining binding of 73% (RPS6KA1 C-terminal kinase domain; cell-free assay, competition with immobilised ligand; 1 µM).
With `C[S+]([O-])c1ccc(-c2nc(-c3ccncc3)c(-c3ccc(F)cc3)[nH]2)cc1` (centres unmarked) the remaining signal was 99.9% (RPS6KA1; cell-free assay; 0.5 µM).
The remaining binding of `Cc1cnn2ncc(-c3ccnc(N(C)C)n3)c2c1` is reported as 64% (RPS6KA1 C-terminal kinase domain; binding, competition with immobilised ligand; 1 µM).
With `N#CC1(c2ccccn2)CCN(Cc2cc(C(=O)N3CCCC3)c(=O)n3ccccc23)CC1` the remaining binding was 100% (RPS6KA1 N-terminal kinase domain; cell-free assay, competition with immobilised ligand; 1 µM).
For `COc1cc(Nc2cnc(C#N)c(O[C@H](C)CN(C)C)n2)ncc1-c1cnn(C)c1`, the remaining activity was 14% (RPS6KA1; enzyme activity, inhibitor, radiometric; 10 µM).
`Cc1sc(C(=O)NC2COC2)cc1-n1cc(NC(=O)Nc2c(F)cccc2Cl)cn1` has a remaining activity of 93.2% (RPS6KA1; enzyme activity, inhibitor; 10 µM).
With `CN(C)c1nccc(-c2cnn3ncccc23)n1` the remaining binding was 100% (RPS6KA1 N-terminal kinase domain; binding, competition with immobilised ligand; 1 µM).
`CC(=O)c1c(NS(C)(=O)=O)c2cc(-c3ccc(Cl)cc3)c(-c3ccc(Cl)cc3Cl)nc2n(C)c1=O` has a remaining binding of 93% (RPS6KA1 N-terminal kinase domain; cell-free assay, competition with immobilised ligand; 1 µM).
The inhibition of `CCCS(=O)(=O)Nc1ccc(F)c(C(=O)c2c[nH]c3ncc(-c4ccc(Cl)cc4)cc23)c1F` is reported as less than 10% (RPS6KA1; enzyme activity, inhibitor; 1 µM).
`O=C(Nc1cnn(-c2csc(C(=O)NC3COC3)c2)c1)Nc1c(F)cccc1Cl` has a remaining activity of 96.3% (RPS6KA1; enzyme activity, inhibitor; 5 µM).
`Oc1cccc(-c2nc(N3CCOCC3)c3oc4ncccc4c3n2)c1` has a remaining activity of 101% (RPS6KA1; enzyme activity, inhibitor; 10 µM).
`c1cnn2ncc(-c3ccnc(N4CCC45COC5)n3)c2c1` has a remaining binding of 56% (RPS6KA1 C-terminal kinase domain; binding, competition with immobilised ligand; 1 µM).
With `COc1cc2c(N3CCN(C(=O)Nc4ccc(OC(C)C)cc4)CC3)ncnc2cc1OCCCN1CCCCC1` the remaining signal was 94.8% (RPS6KA1; cell-free assay; 0.5 µM).
With `Nc1ncnc2occ(-c3ccc(NC(=O)Nc4cc(C(F)(F)F)ccc4F)cc3)c12` the remaining signal was 20% (RPS6KA1 C-terminal kinase domain; cell-free assay, inhibitor; 20 µM).
With `C=CC(=O)Nc1cc(Nc2nccc(Nc3cc(Cl)c(F)cc3C(C)(C)O)n2)c(OC)cc1N1CC[C@@H](N(C)C)C1` the inhibition was 9% (RPS6KA1; enzyme activity, inhibitor; 1 µM).
With `C[C@@H]1CCN(C(=O)CC#N)C[C@@H]1N(C)c1ncnc2[nH]ccc12` the remaining signal was 90.9% (RPS6KA1; cell-free assay, inhibitor; 0.5 µM).
The remaining activity of `Cn1c(=O)n(-c2ccc(C(C)(C)C#N)cc2)c2c3cc(-c4cnc5ccccc5c4)ccc3ncc21` is reported as 97% (RPS6KA1; enzyme activity, inhibitor; 10 µM).
